Measurements published in ChEMBL document CHEMBL2321740, “Arylazanylpyrazolone derivatives as inhibitors of mutant superoxide dismutase 1 dependent protein aggregation for the treatment of amyotrophic lateral sclerosis” (J Med Chem, 2013).
Activity calls are given as the source filed them. No cut-off for these calls is given here.

Experiments:
[1] = Inhibition of SOD1 mutant (unknown origin); design: species or system Homo sapiens
Liver [2] = assay: Half life in mouse liver microsomes in absence of NADPH; assay type: ADME, Microsome
[3] = (§1) Half life in mouse liver microsomes in presence of NADPH; assay type: ADME, Microsome; conditions: liver microsomes
Liver microsomes [4] = assay: Half life in human liver microsomes in absence of NADPH; assay type: ADME, Microsome
[5] = Inhibition of SOD1 mutant -induced cytotoxicity in cortical neurons after 24 hrs by fluorescence assay in presence of proteosome inhibitor MG132
PC-12 = assay: Inhibition of SOD1 mutant -induced cytotoxicity in rat PC12 cells after 24 hrs by fluorescence assay in presence of proteosome inhibitor MG132; assay type: cell-based
In short: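 PC12 cells expressing G93A SOD1 seeded at 15000 cells/well, held 24 h, then given compound in 12-point dose-response, top concentration 32 μM, halved at each step. After 24 h with compound, MG132 added (final 100 nM). Viability read 48 h later: cells washed twice with PBS, Calcein-AM 1 μM final for 20 min at room temperature, fluorescence intensity measured.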

Caco-2 [6] = assay: Efflux ratio of permeability from basolateral to apical side over apical to basolateral side in human Caco2 cells; assay type: ADME, cell-based
Caco-2 [7] = assay: Apparent permeability of the compound from basolateral to apical side in human Caco2 cells; assay type: ADME, cell-based
Caco-2 [8] = assay: Apparent permeability of the compound from apical to basolateral side in human Caco2 cells; assay type: ADME, cell-based
Liver [9] = assay: as §1; assay type: ADME, Microsome; conditions: microsomes
Liver microsomes [10] = assay: Half life in human liver microsomes in presence of NADPH; assay type: ADME, Microsome
[11] = Aqueous solubility of the compound; assay type: physicochemical; conditions: buffer
[12] = Inhibition of SOD1 mutant -induced cytotoxicity in assessed as recovery of neuronal activity at 10 uM after 24 hrs by fluorescence assay in presence of proteosome inhibitor MG132 relative to control; design: scale not given: the % may be the effect or the level left

EC50 [1]	Structure (SMILES)	also measured
490 nM	CN(Cc1cc(=O)n(Cc2ccccc2)[nH]1)c1cc(Cl)cc(Cl)c1	–
350 nM	CCN(Cc1cc(=O)[nH][nH]1)c1cc(Cl)cc(Cl)c1	–
750 nM	CN(Cc1cc(=O)n(C)[nH]1)c1cc(Cl)cc(Cl)c1	–
310 nM	CN(Cc1cc(=O)[nH][nH]1)c1cccc2ccccc12	–
830 nM	CN(Cc1cc(=O)[nH][nH]1)c1ccc(Cl)cc1	–
1200 nM	CN(Cc1cc(=O)[nH][nH]1)c1ccccc1Br	–
800 nM	O=c1cc(CN2CCCc3ccccc32)[nH][nH]1	–
> 32000 nM	CN(Cc1cc(=O)[nH]n1C)c1cc(Cl)cc(Cl)c1	–
1060 nM	O=c1cc(CN2CCc3ccccc32)[nH][nH]1	–
1310 nM	O=c1cc(CN(c2ccccc2)c2cc(Cl)cc(Cl)c2)[nH][nH]1	–
1270 nM	CN(Cc1cc(=O)[nH][nH]1)c1ccc(C#N)cc1	–
400 nM	O=c1cc(COc2cc(Cl)cc(Cl)c2)[nH][nH]1	t1/2 (Liver [2]): 1.85 h; half-life [3]: 0.6 h; t1/2 (Liver microsomes [4]): 2.88 h
1190 nM	CN(CCc1cc(=O)[nH][nH]1)c1cc(Cl)cc(Cl)c1	–
750 nM	CN(Cc1cc(=O)[nH][nH]1)c1cccc(Br)c1	–
1020 nM	C#CCN(Cc1cc(=O)[nH][nH]1)c1cc(Cl)cc(Cl)c1	–
690 nM	O=c1cc(CN(Cc2ccccc2)c2cc(Cl)cc(Cl)c2)[nH][nH]1	–
> 32000 nM	CN1N=C(CN(C)c2cc(Cl)cc(Cl)c2)C(C)(C)C1=O	–
670 nM	Cn1[nH]c(COc2cc(Cl)cc(Cl)c2)cc1=O	–

EC50 [1]	Structure (SMILES)	also measured
> 32000 nM	Cc1c(CN(C)c2cc(Cl)cc(Cl)c2)n(C)n(C)c1=O	–
1450 nM	CN(CCCc1cc(=O)[nH][nH]1)c1cc(Cl)cc(Cl)c1	Activity [5]: inactive; Activity (PC-12): Active
1400 nM	CN(Cc1cc(=O)[nH][nH]1)c1ccc(F)cc1	–
750 nM	CN(Cc1cc(=O)[nH][nH]1)c1ccccc1	–
710 nM	CN(Cc1cc(=O)[nH][nH]1)c1ccc(Br)cc1	–
610 nM	CC(C)N(Cc1cc(=O)[nH][nH]1)c1cc(Cl)cc(Cl)c1	–
420 nM	CN(Cc1cc(=O)[nH][nH]1)c1ccc(Cl)c(Cl)c1	–
650 nM	O=c1[nH][nH]c2c1CCN(c1cc(Cl)cc(Cl)c1)C2	–
780 nM	O=c1cc(CNc2cc(Cl)cc(Cl)c2)[nH][nH]1	Ratio (Caco-2 [6]): 47.1; Papp (Caco-2 [7]): 28.1 ×10⁻⁶ cm/s; Papp (Caco-2 [8]): 0.6 ×10⁻⁶ cm/s; t1/2 (Liver [2]): 1.67 h; t1/2 (Liver [9]): 0.5 h; t1/2 (Liver microsomes [4]): > 3 h; t1/2 (Liver microsomes [10]): 1.58 h; solubility [11]: >= 150 uM
570 nM	CN(Cc1cc(=O)[nH][nH]1)c1cc(Cl)cc(Cl)c1	Activity [12]: 100%; Ratio (Caco-2 [6]): 3.5; Papp (Caco-2 [7]): 7.6 ×10⁻⁶ cm/s; Papp (Caco-2 [8]): 2.2 ×10⁻⁶ cm/s; t1/2 (Liver [2]): > 3 h; t1/2 (Liver [9]): 0.417 h; t1/2 (Liver microsomes [4]): > 3 h; t1/2 (Liver microsomes [10]): > 3 h; solubility [11]: >= 150 uM
1270 nM	CC(C)(C)N(Cc1cc(=O)[nH][nH]1)c1cc(Cl)cc(Cl)c1	–
290 nM	CN(Cc1cc(=O)[nH][nH]1)c1ccc(Cl)cc1Cl	–
530 nM	O=c1cc(CN(c2cc(Cl)cc(Cl)c2)C2CC2)[nH][nH]1	–
> 32000 nM	CN(Cc1cc(=O)n(C)n1C)c1cc(Cl)cc(Cl)c1	–
830 nM	CN(Cc1cc(=O)[nH][nH]1)c1ccc2ccccc2c1	–
810 nM	COc1cccc(N(C)Cc2cc(=O)[nH][nH]2)c1	–
1450 nM	O=c1[nH][nH]c2c1CN(c1cc(Cl)cc(Cl)c1)CC2	Activity [5]: inactive; Activity (PC-12): Active
